# G6PDH counter – inhibits Leuconostoc G6PDH, flagging false hits in G6PDH-based assays. inhibition, % at 5 µM. Purified L. mesenteroides G6PDH, diaphorase/resazurin coupled fluorescence, 45 min. AID 1020. 200,000 tested, 0.12% active; in the data active means inhibition above about 50%
# PMI activator – phosphomannose isomerase (human) activation. P34949. purified human PMI, coupled resazurin fluorescence, 20 min; active compounds read high; 1 = vehicle control, 0 substrate-free wells. activation factor at 20 µM. 190,000 tested, 0.005% active;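 active means activation factor of 2 or more at 20 µM, relative to plate controls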
# Target sequence (P34949 whole entry, looked up): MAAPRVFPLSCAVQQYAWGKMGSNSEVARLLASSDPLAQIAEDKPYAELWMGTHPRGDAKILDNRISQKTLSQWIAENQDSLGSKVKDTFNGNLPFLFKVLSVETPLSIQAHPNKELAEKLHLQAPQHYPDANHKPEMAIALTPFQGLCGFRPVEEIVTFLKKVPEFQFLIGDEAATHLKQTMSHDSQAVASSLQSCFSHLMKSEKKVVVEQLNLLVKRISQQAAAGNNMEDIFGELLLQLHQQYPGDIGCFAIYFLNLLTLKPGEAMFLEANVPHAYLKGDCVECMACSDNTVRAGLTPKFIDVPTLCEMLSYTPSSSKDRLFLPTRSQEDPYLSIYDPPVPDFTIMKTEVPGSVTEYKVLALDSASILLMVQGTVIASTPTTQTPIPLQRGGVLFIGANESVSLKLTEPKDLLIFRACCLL
# Diaph act CS – diaphorase activation or chemical reduction counter-screen; activation factor at 20 µM; AID 1229; Diaphorase/resazurin coupled assay, resorufin fluorescence, 16 min; active compounds read high; 1 = vehicle wells, 0 = NADH-free wells; 190,000 tested, 0.005% active;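 active means diaphorase activity raised at least twofold by the compound at 20 µM; inactive means activation factor below 2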
#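 test system = bacterial diaphorase enzyme (C. kluyveri) | quantity = enzyme 0.07 U/mL final | reagent = NADH substrate 0.114 mM plus resazurin dye 0.1 mM, final | incubation = 16 min enzyme reaction, ambient temperature | buffer or medium = HEPES pH 7.4 buffer with MgCl2 and Tween 20 | signal = fluorescence of resorufin, 544 nm excitation, 590 nm emission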
# PMI act satM6P – increases human PMI activity with near-saturating mannose 6-phosphate; 190,000 tested, 0.34% active; activation factor at 20 µM; AID 1216; coupled PMI enzyme assay, resazurin fluorescence, 20 min; active compounds read high; 1 = untreated enzyme, 0 = substrate-free blank;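 active means activation factor of 2 or more at 20 µM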
#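 Technique: Diaphorase-driven resazurin-to-resorufin fluorescence, excitation 544, emission 590 nm | Assay system: Human PMI in coupled enzyme assay | Times: Enzyme reaction with compound 20 min at room temperature | Medium: HEPES-buffered pH 7.4 with magnesium and detergent | Reagent: Mannose-6-phosphate 1.0 mM (near-saturating) plus 0.22 mM NADP+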
# Diaphorase inh – inhibits diaphorase or chemically oxidizes, flagging diaphorase assay artifacts; diaphorase resazurin-to-resorufin fluorescence, NADH, 16 min; bacterial (C. kluyveri) enzyme, not human; inhibition, % at 20 µM; 190,000 tested, 0.69% active;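 active means primary screen inhibition at 20 µM above a set limit, cut at about 50% in these data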;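 further: plate controls were DMSO with full reaction for no effect and wells lacking NADH for full effect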
#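 Test system: diaphorase enzyme from Clostridium kluyveri; amount: diaphorase at 0.14 U/mL in enzyme working solution; detection: fluorescence of resorufin formed from resazurin, Ex 544/Em 590 nm; times: reaction incubation of 16 min at room temperature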
# Active calls of the source: *. Most compounds without a hit are left out; they make up all but 1.1% or so of the library.
SMILES,G6PDH counter,PMI activator,Diaph act CS,PMI act satM6P,Diaphorase inh
COc1ccc(N2CC(C(=O)N/N=C/c3cc([N+](=O)[O-])ccc3O)CC2=O)cc1 (centres undefined),-6,0.8,0.5,1.1,55*
O=C(c1ccco1)N1CCN(C(=O)c2ccccc2NS(=O)(=O)c2ccc(F)cc2)CC1,1,1.1,0.9,1,13
COc1ccc(/C=C2\N=C(SC)SC2=O)cc1OC,4,0.9,0.9,1,14
Cc1cc(-c2n[nH]c(=S)n2/N=C/c2ccc(C)s2)n[nH]1,-2,0.9,0.7,1,32
COC(=O)/C(=N\Nc1ccc(Cl)cc1)Sc1nnc(-c2ccc(OC)cc2)n1C,5,0.9,0.9,1,12
c1coc(C2=Nc3cccc4cccc(c34)N2)c1,46,0.7,0.4,0.4,60*
COc1cc(OC)cc(C(=O)N(CCCN2C(=O)c3cccc4cccc(c34)C2=O)c2cccc(OC)c2)c1,-20,0.9,0.5,1,53*
COc1cc(C(=O)O/N=C2\C=CC(=O)C=C2C)cc(OC)c1OC,-8,0.5,0.4,0.4,58*
CCCCCCCCCCCCCCCC(O)C(N)CO (centres undefined),12,1.2,2.3*,1.2,-128
O=C(NCCO)Nc1ccc2nsnc2c1,2,0.9,0.9,0.7,15
O=C(c1ccc(Br)o1)N1CCc2ccccc21,10,1,0.9,1,12
Cc1cc2cc(C(c3nnnn3Cc3ccco3)N3CCc4ccccc4C3)c(=O)[nH]c2cc1C (centres undefined),11,0.8,0.4,1.1,59*
CCOC(=O)CCCNC(=O)CSc1nc2ccc(OCC)cc2[nH]1,0,0.8,0.5,0.8,54*
COc1ccccc1/C=C/C=N/n1c(-c2ccncc2)n[nH]c1=S,5,0.8,0.3,0.9,65*
COc1ccc(-c2cc(C(=O)Nc3cc(C)nn3-c3ccccc3)no2)cc1OC,7,1.1,1,1,5
Cn1nccc1C(=O)Oc1ccc(/C=N/NC(=O)c2ccccc2O)cc1,4,1,1,0.9,4
COc1cc(/C=N/NC(=O)c2cn(-c3cccc(C)n3)cn2)ccc1O,-4,1,0.9,1,8
CCOC(=O)c1c(C)oc2c1cc(O)c1ccccc12,35,0.9,0.9,0.5,15
Nc1cc(N)c(OCC(F)(F)F)cc1OCC(F)(F)F,51*,1.1,0.5,0.4,50*
CCCN1CC(O)=C(C#N)C1=O,-2,1.2,1,1,3
CC1CCCC2(C1)NC(=S)N(c1ccccc1)N2 (centres undefined),6,1.5,1,2.7*,3
O=C(NCc1ccccn1)Nc1cccc(NC(=O)NCc2ccccn2)c1,8,0.9,1,0.8,5
O=C(Cc1ccc2c(c1)OCCO2)N1CCN(c2ccccc2)CC1,0,0.9,0.8,0.9,16
O=C(Nc1cc(S(=O)(=O)Nc2ccccc2Cl)ccc1O)c1sc2cc(Cl)ccc2c1Cl,7,1,1,1,0
COc1ccccc1/C=C/C=N/n1c(-c2cc(C)[nH]n2)n[nH]c1=S,6,0.8,0.5,1,50*
SMILES,G6PDH counter,PMI activator,Diaph act CS,PMI act satM6P,Diaphorase inh
CCOC(=O)CSc1nnc(-c2cc(OC)c(OC)c(OC)c2)o1,6,1,1,1.1,-4
O=C(NC(=S)NNC(=O)c1cnccn1)c1ccc(F)cc1,-4,0.7,0.4,1.1,64*
O=c1[nH]c2ccccc2c(O)c1O,15,0.3,0.3,0.2,72*
CN1CCc2cc3c(c4c2[C@H]1[C@H](O)c1ccccc1-4)OCO3,58*,0.8,0.5,0.8,50
Cc1nnc(SC(C)C#N)n1-c1ccccc1 (centres undefined),1,1,0.8,1,16
c1cnc2c(c1)ccc1cccnc12,53*,0.8,1.1,1.1,-6
Cc1nc(S/C(=C/c2ccc(OCc3ccc(C(=O)O)cc3)cc2)C(=O)O)n[nH]1,5,1.1,1,0.9,-2
N#Cc1c2nc3ccccc3nc2n2cc(NC(=O)c3ccc(F)cc3)ccc12,34,0.9,0.1,1.2,90*
CC1=[N+](C)c2c(ccc3cccnc23)C1(C)C,19,0.7,0.3,0.6,65*
CC(=O)/C(=N\Nc1ccc(C)cc1)N1CCOCC1,4,1.5,1,2.6*,-1
CC(C)(C)N=C1C([N+](=O)[O-])=CC=C2C1=NC1(CCCCC1)N2O,39,0.2,0.2,0.3,76*
CCc1nnc(NC(=O)CCn2cnc3ccccc3c2=O)s1,-6,0.9,0.9,1,8
O=c1c(-c2ccco2)[n+]([O-])c2ccccc2n1OCc1ccccc1[N+](=O)[O-],-8,0.9,0.7,0.8,32
CN/N=C(\Cc1nc2ccccc2[nH]1)c1ccc([N+](=O)[O-])cc1,4,1.1,0.9,0.9,10
Cc1cc(C)nc(SC(C)CNS(=O)(=O)c2ccccc2)n1 (centres undefined),4,1,0.9,1,6
O=c1c2c([nH]c3ccc(Br)cc13)CCCC2,12,1.2,1,1.1,1
COc1cc(/C=C2\SC(c3ccccc3)=NC2=O)cc(Cl)c1O,17,0.6,0.4,0.5,64*
COc1cc(OC)c(C2CC(=O)N3CN(c4ccc(C)cc4)CSC3=C2C#N)cc1OC (centres undefined),44,0.7,0.5,0.7,46
COc1ccc(/C=N/Nc2ccc(C(=O)O)cc2)cc1Br,8,1.8,1.1,2.5*,-6
Cc1ccc2nc3sc(C(=O)N4CCOCC4)c(N)c3cc2c1,2,1.5,0.9,2*,15
N#Cc1c(-c2ccco2)cc(-c2cccnc2)nc1N,11,0.8,0.5,0.6,52*
Cc1c(N)c(C(C)(C)C)cc(C(C)(C)C)c1[N+](=O)[O-],13,0.9,0.8,1,23
COc1ccc(NC(=O)CSc2nnc(-c3cccs3)n2C)cc1OC,-3,1,1,1.1,-3
CC(C(=O)NCC1CCCCC1)N(C)CC(=O)Nc1ccc(N2CCOCC2)cc1 (centres undefined),6,1,0.9,1,10
CCOc1ccc2nc(NC(=O)CSc3nc(-c4ccccc4)c(C#N)c(=O)[nH]3)sc2c1,5,1.6,0.4,1.1,59*
